Calls of active or inactive are those of the source. No cut-off for these calls is given here.
Tests used:
[1] = target: Mitogen-activated protein kinase 4 (Homo sapiens) (UniProt P31152); assay: Inhibition of T7 bacteriophage fused human ERK4 at 10 uM by KINOMEscan analysis relative to control
[2] = target: Cyclin-dependent kinase 8 (Homo sapiens) (UniProt P49336); assay: Inhibition of T7 bacteriophage fused human CDK8 at 10 uM by KINOMEscan analysis relative to control
[3] = target: Microtubule-associated serine/threonine-protein kinase 1 (Homo sapiens) (UniProt Q9Y2H9); assay: Inhibition of T7 bacteriophage fused human MAST1 at 10 uM by KINOMEscan analysis relative to control; values are per cent of control
[4] = target: Myosin light chain kinase, smooth muscle (Homo sapiens) (UniProt Q15746); assay: Inhibition of T7 bacteriophage fused human MYLK at 10 uM by KINOMEscan analysis relative to control; values are per cent of control
[5] = target: Serine/threonine-protein kinase Nek9 (Homo sapiens) (UniProt Q8TD19); assay: Inhibition of T7 bacteriophage fused human NEK9 at 10 uM by KINOMEscan analysis relative to control
[6] = target: TGF-beta receptor type-1 (Homo sapiens) (UniProt P36897); assay: Inhibition of T7 bacteriophage fused human TGFBR1 at 10 uM by KINOMEscan analysis relative to control
Sequence of TGF-beta receptor type-1 (Homo sapiens) (P36897 whole entry, the tested form may be a part, canonical isoform): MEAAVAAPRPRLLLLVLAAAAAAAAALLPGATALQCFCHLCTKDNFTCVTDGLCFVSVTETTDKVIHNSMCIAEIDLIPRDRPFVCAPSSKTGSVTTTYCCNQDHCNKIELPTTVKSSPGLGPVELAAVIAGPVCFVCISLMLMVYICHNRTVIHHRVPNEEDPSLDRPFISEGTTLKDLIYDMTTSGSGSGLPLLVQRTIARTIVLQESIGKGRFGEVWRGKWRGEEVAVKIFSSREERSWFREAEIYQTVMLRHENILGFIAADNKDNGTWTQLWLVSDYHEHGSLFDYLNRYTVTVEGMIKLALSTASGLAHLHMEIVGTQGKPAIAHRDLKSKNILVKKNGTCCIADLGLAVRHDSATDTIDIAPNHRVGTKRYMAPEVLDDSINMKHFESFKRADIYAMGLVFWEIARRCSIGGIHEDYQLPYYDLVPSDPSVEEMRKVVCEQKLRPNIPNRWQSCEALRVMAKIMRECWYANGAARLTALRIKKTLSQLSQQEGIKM

[7] = tested on: Phosphatidylinositol 4,5-bisphosphate 3-kinase catalytic subunit alpha isoform (Homo sapiens), P42336 [C420R]; assay: Inhibition of T7 bacteriophage fused human PIK3CA C420R mutant at 10 uM by KINOMEscan analysis relative to control
[8] = target: Mitogen-activated protein kinase kinase kinase kinase 5 (Homo sapiens) (UniProt Q9Y4K4); assay: Inhibition of T7 bacteriophage fused human MAP4K5 at 10 uM by KINOMEscan analysis relative to control
[9] = target: SRSF protein kinase 1 (Homo sapiens) (UniProt Q96SB4); assay: Inhibition of T7 bacteriophage fused human SRPK1 at 10 uM by KINOMEscan analysis relative to control
Sequence of SRSF protein kinase 1 (Homo sapiens) (Q96SB4 whole entry, the tested form may be a part): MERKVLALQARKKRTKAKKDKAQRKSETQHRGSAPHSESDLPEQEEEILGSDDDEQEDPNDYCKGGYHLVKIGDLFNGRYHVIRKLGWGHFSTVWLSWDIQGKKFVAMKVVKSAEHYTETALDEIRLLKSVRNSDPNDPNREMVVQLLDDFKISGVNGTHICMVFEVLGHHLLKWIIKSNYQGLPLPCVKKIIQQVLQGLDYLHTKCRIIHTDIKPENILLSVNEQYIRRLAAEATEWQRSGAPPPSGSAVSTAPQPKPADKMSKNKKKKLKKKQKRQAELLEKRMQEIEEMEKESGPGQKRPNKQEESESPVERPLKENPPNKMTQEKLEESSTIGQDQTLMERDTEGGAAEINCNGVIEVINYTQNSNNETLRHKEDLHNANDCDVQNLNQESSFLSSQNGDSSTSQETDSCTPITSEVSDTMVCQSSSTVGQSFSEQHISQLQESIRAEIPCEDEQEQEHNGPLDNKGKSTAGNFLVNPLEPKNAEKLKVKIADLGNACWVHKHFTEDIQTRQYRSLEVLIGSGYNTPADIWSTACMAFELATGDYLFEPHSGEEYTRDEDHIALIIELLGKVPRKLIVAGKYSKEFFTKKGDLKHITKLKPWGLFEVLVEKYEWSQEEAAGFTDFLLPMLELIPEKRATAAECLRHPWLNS

[10] = target: Dual specificity tyrosine-phosphorylation-regulated kinase 1B (Homo sapiens) (UniProt Q9Y463); assay: Inhibition of T7 bacteriophage fused human DYRK1B at 10 uM by KINOMEscan analysis relative to control; values are per cent of control
[11] = target: Serine/threonine-protein kinase MRCK gamma (Homo sapiens) (UniProt Q6DT37); assay: Inhibition of T7 bacteriophage fused human DMPK2 at 10 uM by KINOMEscan analysis relative to control
[12] = target: SRSF protein kinase 2 (Homo sapiens) (UniProt P78362); assay: Inhibition of T7 bacteriophage fused human SRPK2 at 10 uM by KINOMEscan analysis relative to control
Sequence of SRSF protein kinase 2 (Homo sapiens) (P78362 whole entry, looked up, the tested form may be a part): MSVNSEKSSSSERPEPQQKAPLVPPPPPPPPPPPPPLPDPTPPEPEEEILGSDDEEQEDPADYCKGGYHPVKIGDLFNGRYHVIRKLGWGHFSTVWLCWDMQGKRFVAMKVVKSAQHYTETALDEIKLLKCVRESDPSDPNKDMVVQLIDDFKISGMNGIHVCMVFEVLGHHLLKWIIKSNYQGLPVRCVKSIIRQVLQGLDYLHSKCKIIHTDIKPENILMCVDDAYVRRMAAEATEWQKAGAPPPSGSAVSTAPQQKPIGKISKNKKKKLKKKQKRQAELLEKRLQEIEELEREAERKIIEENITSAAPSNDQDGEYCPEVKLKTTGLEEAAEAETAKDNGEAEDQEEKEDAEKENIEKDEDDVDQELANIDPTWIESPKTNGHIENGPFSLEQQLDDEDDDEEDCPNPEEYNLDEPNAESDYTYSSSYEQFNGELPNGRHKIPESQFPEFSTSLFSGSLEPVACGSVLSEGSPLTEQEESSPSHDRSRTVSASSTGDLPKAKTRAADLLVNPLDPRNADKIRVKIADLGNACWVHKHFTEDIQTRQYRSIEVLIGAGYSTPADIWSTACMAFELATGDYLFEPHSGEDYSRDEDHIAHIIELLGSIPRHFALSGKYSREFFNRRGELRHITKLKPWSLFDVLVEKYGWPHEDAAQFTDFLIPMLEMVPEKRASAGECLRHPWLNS

[13] = target: MAP/microtubule affinity-regulating kinase 4 (Homo sapiens) (UniProt Q96L34); assay: Inhibition of T7 bacteriophage fused human MARK4 at 10 uM by KINOMEscan analysis relative to control; values are per cent of control
[14] = target: Calcium/calmodulin-dependent protein kinase type II subunit alpha (Homo sapiens) (UniProt Q9UQM7); assay: Inhibition of T7 bacteriophage fused human CAMK2A at 10 uM by KINOMEscan analysis relative to control
[15] = target: cAMP-dependent protein kinase catalytic subunit alpha (Homo sapiens) (UniProt P17612); assay: Inhibition of T7 bacteriophage fused human PKAC-alpha at 10 uM by KINOMEscan analysis relative to control
[16] = target: Maternal embryonic leucine zipper kinase (Homo sapiens) (UniProt Q14680); assay: Inhibition of T7 bacteriophage fused human MELK at 10 uM by KINOMEscan analysis relative to control
[17] = target: Leukocyte tyrosine kinase receptor (Homo sapiens) (UniProt P29376); assay: Inhibition of T7 bacteriophage fused human LTK at 10 uM by KINOMEscan analysis relative to control; values are per cent of control
[18] = target: Serine/threonine-protein kinase TAO3 (Homo sapiens) (UniProt Q9H2K8); assay: Inhibition of T7 bacteriophage fused human TAOK3 at 10 uM by KINOMEscan analysis relative to control
Sequence of Serine/threonine-protein kinase TAO3 (Homo sapiens) (Q9H2K8 whole entry, the tested form may be a part, canonical isoform): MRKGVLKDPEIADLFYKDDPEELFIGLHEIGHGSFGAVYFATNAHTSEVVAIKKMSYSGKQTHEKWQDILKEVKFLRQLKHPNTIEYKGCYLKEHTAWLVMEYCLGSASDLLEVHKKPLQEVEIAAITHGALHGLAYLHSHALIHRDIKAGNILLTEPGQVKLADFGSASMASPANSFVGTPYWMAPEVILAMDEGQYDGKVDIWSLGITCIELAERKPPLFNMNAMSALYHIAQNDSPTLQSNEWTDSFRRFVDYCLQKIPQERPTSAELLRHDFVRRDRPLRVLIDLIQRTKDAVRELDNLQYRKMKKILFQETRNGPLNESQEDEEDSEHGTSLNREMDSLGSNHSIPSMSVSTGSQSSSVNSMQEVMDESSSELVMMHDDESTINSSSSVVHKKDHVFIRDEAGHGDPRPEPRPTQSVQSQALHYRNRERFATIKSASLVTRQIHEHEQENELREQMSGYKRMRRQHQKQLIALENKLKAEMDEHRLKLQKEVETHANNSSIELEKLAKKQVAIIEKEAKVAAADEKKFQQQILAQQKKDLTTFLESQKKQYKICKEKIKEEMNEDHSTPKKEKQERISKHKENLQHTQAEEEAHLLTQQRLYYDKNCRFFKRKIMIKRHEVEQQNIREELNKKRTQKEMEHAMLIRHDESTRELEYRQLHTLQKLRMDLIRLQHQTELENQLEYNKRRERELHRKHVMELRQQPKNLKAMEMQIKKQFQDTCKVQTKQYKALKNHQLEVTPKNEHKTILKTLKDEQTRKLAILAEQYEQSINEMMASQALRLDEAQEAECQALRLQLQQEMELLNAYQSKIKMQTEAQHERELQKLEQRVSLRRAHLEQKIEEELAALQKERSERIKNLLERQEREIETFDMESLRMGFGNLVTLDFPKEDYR

[19] = target: Phosphorylase b kinase gamma catalytic chain, skeletal muscle/heart isoform (Homo sapiens) (UniProt Q16816); assay: Inhibition of T7 bacteriophage fused human PHKG1 at 10 uM by KINOMEscan analysis relative to control
[20] = target: Tyrosine-protein kinase Tec (Homo sapiens) (UniProt P42680); assay: Inhibition of T7 bacteriophage fused human TEC at 10 uM by KINOMEscan analysis relative to control
[21] = target: Serine/threonine-protein kinase MARK1 (Homo sapiens) (UniProt Q9P0L2); assay: Inhibition of T7 bacteriophage fused human MARK1 at 10 uM by KINOMEscan analysis relative to control; values are per cent of control
[22] = target: Tyrosine-protein kinase BTK (Homo sapiens) (UniProt Q06187); assay: Inhibition of T7 bacteriophage fused human BTK at 10 uM by KINOMEscan analysis relative to control
[23] = target: Phosphatidylinositol 4,5-bisphosphate 3-kinase catalytic subunit alpha isoform (Homo sapiens) (UniProt P42336); assay: Inhibition of T7 bacteriophage fused human PIK3CA at 10 uM by KINOMEscan analysis relative to control
[24] = target: Serine/threonine-protein kinase 33 (Homo sapiens) (UniProt Q9BYT3); assay: Inhibition of T7 bacteriophage fused human STK33 at 10 uM by KINOMEscan analysis relative to control
Sequence of Serine/threonine-protein kinase 33 (Homo sapiens) (Q9BYT3 whole entry, looked up, the tested form may be a part): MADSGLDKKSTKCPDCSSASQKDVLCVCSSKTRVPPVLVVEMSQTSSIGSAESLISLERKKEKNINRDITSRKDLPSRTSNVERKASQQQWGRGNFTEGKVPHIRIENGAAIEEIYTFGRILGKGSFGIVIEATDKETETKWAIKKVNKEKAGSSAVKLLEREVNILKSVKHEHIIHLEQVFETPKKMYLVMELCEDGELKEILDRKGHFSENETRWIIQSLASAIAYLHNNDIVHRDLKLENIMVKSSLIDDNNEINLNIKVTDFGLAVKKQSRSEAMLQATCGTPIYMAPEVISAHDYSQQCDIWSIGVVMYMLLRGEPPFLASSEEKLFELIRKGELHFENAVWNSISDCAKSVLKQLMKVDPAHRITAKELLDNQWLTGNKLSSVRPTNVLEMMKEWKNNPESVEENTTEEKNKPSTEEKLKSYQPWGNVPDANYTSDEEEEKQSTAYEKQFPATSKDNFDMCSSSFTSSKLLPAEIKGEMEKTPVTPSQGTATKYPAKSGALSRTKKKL

[25] = target: Cyclin-dependent kinase 2 homolog (Plasmodium falciparum (isolate K1 / Thailand)) (UniProt Q07785); assay: Inhibition of T7 bacteriophage fused Plasmodium falciparum PK5 at 10 uM by KINOMEscan analysis relative to control
Sequence of Cyclin-dependent kinase 2 homolog (Plasmodium falciparum (isolate K1 / Thailand)) (Q07785 whole entry, the tested form may be a part): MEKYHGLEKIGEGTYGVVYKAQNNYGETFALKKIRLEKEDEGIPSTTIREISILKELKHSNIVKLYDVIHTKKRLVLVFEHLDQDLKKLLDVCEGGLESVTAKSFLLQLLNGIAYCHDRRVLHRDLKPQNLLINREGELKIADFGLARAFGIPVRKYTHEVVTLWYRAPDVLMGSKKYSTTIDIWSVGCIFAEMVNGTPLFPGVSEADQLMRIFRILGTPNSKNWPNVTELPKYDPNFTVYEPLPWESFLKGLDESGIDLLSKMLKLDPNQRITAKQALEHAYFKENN

[26] = target: TRAF2 and NCK-interacting protein kinase (Homo sapiens) (UniProt Q9UKE5); assay: Inhibition of T7 bacteriophage fused human TNIK at 10 uM by KINOMEscan analysis relative to control
Sequence of TRAF2 and NCK-interacting protein kinase (Homo sapiens) (Q9UKE5 whole entry, looked up, the tested form may be a part): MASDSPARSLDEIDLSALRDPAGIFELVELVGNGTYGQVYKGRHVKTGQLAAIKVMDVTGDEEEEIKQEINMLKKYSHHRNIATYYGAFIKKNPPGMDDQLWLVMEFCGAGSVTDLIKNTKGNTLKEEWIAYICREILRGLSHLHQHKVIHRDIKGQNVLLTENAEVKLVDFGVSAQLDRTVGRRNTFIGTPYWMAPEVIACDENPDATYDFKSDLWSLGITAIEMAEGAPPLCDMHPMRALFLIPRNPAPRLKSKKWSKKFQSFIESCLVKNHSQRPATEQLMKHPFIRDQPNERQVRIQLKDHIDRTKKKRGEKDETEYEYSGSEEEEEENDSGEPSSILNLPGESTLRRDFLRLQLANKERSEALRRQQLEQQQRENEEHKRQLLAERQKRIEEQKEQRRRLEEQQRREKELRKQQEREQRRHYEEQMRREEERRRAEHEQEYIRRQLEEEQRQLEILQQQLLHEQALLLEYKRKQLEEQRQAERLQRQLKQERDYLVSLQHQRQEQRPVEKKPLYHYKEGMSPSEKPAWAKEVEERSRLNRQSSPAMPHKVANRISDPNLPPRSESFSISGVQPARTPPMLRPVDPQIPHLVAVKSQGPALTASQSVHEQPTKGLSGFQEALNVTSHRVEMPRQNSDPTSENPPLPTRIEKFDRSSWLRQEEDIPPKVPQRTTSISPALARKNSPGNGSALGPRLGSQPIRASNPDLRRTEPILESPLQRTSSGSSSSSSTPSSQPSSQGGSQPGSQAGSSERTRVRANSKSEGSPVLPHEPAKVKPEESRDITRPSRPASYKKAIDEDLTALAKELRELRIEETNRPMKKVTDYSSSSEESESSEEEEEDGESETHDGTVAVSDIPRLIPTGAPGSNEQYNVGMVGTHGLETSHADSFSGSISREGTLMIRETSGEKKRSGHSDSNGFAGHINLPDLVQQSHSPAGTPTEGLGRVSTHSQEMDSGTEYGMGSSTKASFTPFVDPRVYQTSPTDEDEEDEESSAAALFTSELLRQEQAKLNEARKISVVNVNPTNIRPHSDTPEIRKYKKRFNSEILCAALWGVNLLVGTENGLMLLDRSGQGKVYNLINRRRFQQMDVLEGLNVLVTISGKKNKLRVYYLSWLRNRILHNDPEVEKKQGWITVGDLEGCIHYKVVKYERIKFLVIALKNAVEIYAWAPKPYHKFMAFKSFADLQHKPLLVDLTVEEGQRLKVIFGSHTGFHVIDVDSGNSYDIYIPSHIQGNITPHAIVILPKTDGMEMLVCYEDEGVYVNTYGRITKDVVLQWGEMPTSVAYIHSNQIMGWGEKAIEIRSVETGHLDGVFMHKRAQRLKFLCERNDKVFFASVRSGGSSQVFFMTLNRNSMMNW

[27] = target: Leucine-rich repeat serine/threonine-protein kinase 2 (Homo sapiens) (UniProt Q5S007); assay: Inhibition of T7 bacteriophage fused human LRRK2 at 10 uM by KINOMEscan analysis relative to control; values are per cent of control
[28] = tested on: Leucine-rich repeat serine/threonine-protein kinase 2 (Homo sapiens), Q5S007 [A2016T]; assay: Inhibition of drug-resistant GFP-tagged LRRK2 A2016T mutant phosphorylation at Ser935 residue (unknown origin) transfected in HEK293 cells upto 3 uM incubated for 90 mins by immunoblot analysis; format: cell-based
Method in brief: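 HEK293 cells stably expressing GFP-LRRK2 variants, grown in DMEM with 10% FBS, 2 mM glutamine and penicillin/streptomycin. Compound added from DMSO stock (final DMSO ≤1%) at increasing concentrations for 90 min, DMSO control. Cells were PBS-washed and lysed in Triton X-100 lysis buffer. Lysates were run on 8% SDS-PAGE and immunoblotted with rabbit monoclonals against pSer910, pSer935 and total LRRK2.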

COc1cc(N2CCC(N3CCN(C)CC3)CC2)ccc1Nc1ncc2c(n1)N(C)c1ccccc1C(=O)N2C
inhibition [1]: 100%
inhibition [2]: 100%
residual activity [3]: 100%
residual activity [4]: 8.7%
inhibition [5]: 100%
inhibition [6]: 100%
inhibition [7]: 89%
inhibition [8]: 100%
inhibition [9]: 94%
residual activity [10]: 94%
inhibition [11]: 100%
inhibition [12]: 100%
residual activity [13]: 78%
inhibition [14]: 21%
inhibition [15]: 100%
inhibition [16]: 100%
residual activity [17]: 32%
inhibition [18]: 24%
inhibition [19]: 54%
inhibition [20]: 100%
residual activity [21]: 87%
inhibition [22]: 100%
inhibition [23]: 74%
inhibition [24]: 10%
inhibition [25]: 100%
inhibition [26]: 100%
residual activity [27]: 0%

COc1cc(C(=O)N2CCC(N3CCN(C)CC3)CC2)ccc1Nc1ncc2c(n1)N(C1CCCC1)c1ccccc1C(=O)N2C
inhibition [18]: 100%
inhibition [26]: 100%

CCOc1cc(C(=O)N2CCC(N3CCN(C)CC3)CC2)ccc1Nc1ncc2c(n1)N(C1CCCC1)c1ccccc1C(=O)N2C
residual activity [3]: 100%
inhibition [6]: 100%
inhibition [9]: 100%
inhibition [12]: 100%
inhibition [20]: 100%
inhibition [28]: inactive
inhibition [24]: 100%
inhibition [25]: 100%
